Data from ChEMBL document CHEMBL1147557, “Glycosyltransferase activity can be selectively modulated by chemical modifications of acceptor substrates” (Bioorg Med Chem Lett, 2004).
Values belong to the molecule of their own block, whether it stands above or below them. Active and inactive are the calls of the source. No cut-off for these calls is given here.

Tests used:
[1] = system: Alpha-(1,3)-fucosyltransferase 6 (Homo sapiens); assay: Kinetic parameter of […] by fucosyltransferase 6 alpha 1,3
[2] = molecular target: T1, Beta-galactoside alpha-2,6-sialyltransferase 1 (Rattus norvegicus) (UniProt P13721); assay: (§1) Kinetic parameter of sialylation by alpha-2,6-sialyltransferase
T1 sequence (whole entry): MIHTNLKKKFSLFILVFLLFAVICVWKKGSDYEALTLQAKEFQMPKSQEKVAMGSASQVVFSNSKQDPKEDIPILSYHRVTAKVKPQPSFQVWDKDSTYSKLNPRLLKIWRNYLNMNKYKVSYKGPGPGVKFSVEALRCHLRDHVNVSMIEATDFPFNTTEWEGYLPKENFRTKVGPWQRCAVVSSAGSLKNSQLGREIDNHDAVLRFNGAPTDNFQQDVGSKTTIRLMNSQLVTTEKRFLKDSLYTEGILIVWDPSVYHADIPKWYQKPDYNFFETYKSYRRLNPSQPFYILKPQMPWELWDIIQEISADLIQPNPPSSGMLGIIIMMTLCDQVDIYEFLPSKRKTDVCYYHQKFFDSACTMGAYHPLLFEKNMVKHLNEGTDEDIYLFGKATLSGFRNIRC
Method in brief: (§2)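 Rat liver recombinant α-2,6-sialyltransferase transferring CMP-[14C]-Neu5Ac to LacNAc-based acceptors. Apparent kinetic parameters (Km, Vmax) were determined by previously reported assays. Vmax is expressed relative to unmodified LacNAc, which is set at 1.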

[3] = system: Alpha-(1,3)-fucosyltransferase 6 (Homo sapiens); assay: Kinetic parameter of […] of compound by fucosyltransferase 6 alpha 1,3; Not active
[4] = substrate: CO[C@@H]1O[C@@H](COS(C)(=O)=O)[C@@H](O[C@@H]2O[C@@H](CO)[C@H](O)[C@H](O)[C@@H]2O)[C@H](O)[C@@H]1NC(C)=O; assay: (§3) Apparent kinetic parameter of sialylation by alpha-2,6-sialyltransferase; settings: Rattus norvegicus
Method in brief: as §2

[5] = substrate: CO[C@@H]1O[C@@H](CO)[C@@H](O[C@@H]2O[C@@H](CO)[C@H](O)[C@H](O)[C@@H]2OC)[C@H](O)[C@@H]1NC(C)=O; assay: as §3; settings: Rattus norvegicus
Method in brief: as §2

[6] = substrate: COC[C@@H]1O[C@@H](OC)[C@@H](NC(C)=O)[C@@H](O)[C@@H]1O[C@@H]1O[C@@H](CO)[C@H](O)[C@H](O)[C@@H]1OC; assay: as §3; settings: Rattus norvegicus
Method in brief: as §2

[7] = substrate: CO[C@@H]1O[C@@H](CNC=O)[C@@H](O[C@@H]2O[C@@H](CO)[C@H](O)[C@H](O)[C@@H]2OC)[C@H](O)[C@@H]1NC(C)=O; assay: as §3; settings: Rattus norvegicus
Method in brief: as §2

[8] = substrate: CO[C@@H]1O[C@@H](CNC(C)=O)[C@@H](O[C@@H]2O[C@@H](CO)[C@H](O)[C@H](O)[C@@H]2O)[C@H](O)[C@@H]1NC(C)=O; assay: as §3; settings: Rattus norvegicus
Method in brief: as §2

[9] = substrate: CO[C@@H]1O[C@@H](CNC=O)[C@@H](O[C@@H]2O[C@@H](CO)[C@H](O)[C@H](O)[C@@H]2O)[C@H](O)[C@@H]1NC(C)=O; assay: as §3; settings: Rattus norvegicus
Method in brief: as §2

[10] = substrate: CO[C@@H]1O[C@@H](CN)[C@@H](O[C@@H]2O[C@@H](CO)[C@H](O)[C@H](O)[C@@H]2O)[C@H](O)[C@@H]1NC(C)=O; assay: as §3; settings: Rattus norvegicus
Method in brief: as §2

[11] = substrate: COC[C@@H]1O[C@@H](OC)[C@@H](NC(C)=O)[C@@H](O)[C@@H]1O[C@@H]1O[C@@H](CO)[C@H](O)[C@H](O)[C@@H]1O; assay: as §3; settings: Rattus norvegicus
Method in brief: as §2

[12] = substrate: CNC(=O)[C@@H]1O[C@@H](OC)[C@@H](NC(C)=O)[C@@H](O)[C@@H]1O[C@@H]1O[C@@H](CO)[C@H](O)[C@H](O)C1O; assay: as §3; settings: Rattus norvegicus
Method in brief: as §2

[13] = substrate: CO[C@@H]1O[C@@H](CO)[C@@H](O[C@@H]2O[C@@H](CO)[C@H](O)[C@H](O)[C@@H]2O)[C@H](O)[C@@H]1NC(C)=O; assay: as §3; settings: Rattus norvegicus
Method in brief: as §2

[14] = substrate: CO[C@@H]1O[C@@H](C(N)=O)[C@@H](O[C@@H]2O[C@@H](CO)[C@H](O)[C@H](O)[C@@H]2O)[C@H](O)[C@@H]1NC(C)=O; assay: as §3; settings: Rattus norvegicus
Method in brief: as §2

[15] = substrate: CO[C@@H]1O[C@@H](CNS(C)(=O)=O)[C@@H](O[C@@H]2O[C@@H](CO)[C@H](O)[C@H](O)[C@@H]2O)[C@H](O)[C@@H]1NC(C)=O; assay: as §3; settings: Rattus norvegicus
Method in brief: as §2

[16] = substrate: CO[C@@H]1O[C@@H](COS(C)(=O)=O)[C@@H](O[C@@H]2O[C@@H](CO)[C@H](O)[C@H](O)[C@@H]2O)[C@H](O)[C@@H]1NC(C)=O; assay: as §1; settings: Rattus norvegicus
Method in brief: as §2

[17] = substrate: CO[C@@H]1O[C@@H](CO)[C@@H](O[C@@H]2O[C@@H](CO)[C@H](O)[C@H](O)[C@@H]2OC)[C@H](O)[C@@H]1NC(C)=O; assay: as §1; settings: Rattus norvegicus
Method in brief: as §2

[18] = substrate: COC[C@@H]1O[C@@H](OC)[C@@H](NC(C)=O)[C@@H](O)[C@@H]1O[C@@H]1O[C@@H](CO)[C@H](O)[C@H](O)[C@@H]1OC; assay: as §1; settings: Rattus norvegicus
Method in brief: as §2

[19] = substrate: CO[C@@H]1O[C@@H](CNC=O)[C@@H](O[C@@H]2O[C@@H](CO)[C@H](O)[C@H](O)[C@@H]2OC)[C@H](O)[C@@H]1NC(C)=O; assay: as §1; settings: Rattus norvegicus
Method in brief: as §2

[20] = substrate: CO[C@@H]1O[C@@H](CNC(C)=O)[C@@H](O[C@@H]2O[C@@H](CO)[C@H](O)[C@H](O)[C@@H]2O)[C@H](O)[C@@H]1NC(C)=O; assay: as §1; settings: Rattus norvegicus
Method in brief: as §2

[21] = substrate: CO[C@@H]1O[C@@H](CNC=O)[C@@H](O[C@@H]2O[C@@H](CO)[C@H](O)[C@H](O)[C@@H]2O)[C@H](O)[C@@H]1NC(C)=O; assay: as §1; settings: Rattus norvegicus
Method in brief: as §2

[22] = substrate: CO[C@@H]1O[C@@H](CN)[C@@H](O[C@@H]2O[C@@H](CO)[C@H](O)[C@H](O)[C@@H]2O)[C@H](O)[C@@H]1NC(C)=O; assay: as §1; settings: Rattus norvegicus
Method in brief: as §2

[23] = substrate: COC[C@@H]1O[C@@H](OC)[C@@H](NC(C)=O)[C@@H](O)[C@@H]1O[C@@H]1O[C@@H](CO)[C@H](O)[C@H](O)[C@@H]1O; assay: as §1; settings: Rattus norvegicus
Method in brief: as §2

[24] = substrate: CNC(=O)[C@@H]1O[C@@H](OC)[C@@H](NC(C)=O)[C@@H](O)[C@@H]1O[C@@H]1O[C@@H](CO)[C@H](O)[C@H](O)C1O; assay: as §1; settings: Rattus norvegicus
Method in brief: as §2

[25] = substrate: CO[C@@H]1O[C@@H](CO)[C@@H](O[C@@H]2O[C@@H](CO)[C@H](O)[C@H](O)[C@@H]2O)[C@H](O)[C@@H]1NC(C)=O; assay: as §1; settings: Rattus norvegicus
Method in brief: as §2

[26] = substrate: CO[C@@H]1O[C@@H](C(N)=O)[C@@H](O[C@@H]2O[C@@H](CO)[C@H](O)[C@H](O)[C@@H]2O)[C@H](O)[C@@H]1NC(C)=O; assay: as §1; settings: Rattus norvegicus
Method in brief: as §2

[27] = substrate: CO[C@@H]1O[C@@H](CNS(C)(=O)=O)[C@@H](O[C@@H]2O[C@@H](CO)[C@H](O)[C@H](O)[C@@H]2O)[C@H](O)[C@@H]1NC(C)=O; assay: as §1; settings: Rattus norvegicus
Method in brief: as §2

Vmax / Km [1]: 9.3 | Vmax / Km [2]: 0.3
Molecule: CO[C@@H]1O[C@@H](CNC=O)[C@@H](O[C@@H]2O[C@@H](CO)[C@H](O)[C@H](O)[C@@H]2OC)[C@H](O)[C@@H]1NC(C)=O

Vmax / Km [1]: 1.2 | Vmax / Km [2]: 0.2
Molecule: COC(=O)[C@@H]1O[C@@H](OC)[C@@H](NC(C)=O)[C@@H](O)[C@@H]1O[C@@H]1O[C@@H](CO)[C@H](O)[C@H](O)[C@@H]1O

Vmax / Km [2]: 0.6
Molecule: CO[C@@H]1O[C@@H](CO)[C@@H](O[C@@H]2O[C@@H](CO)[C@H](O)[C@H](O)[C@@H]2O)[C@H](O)[C@@H]1NC(C)=O

Vmax / Km [1]: 6.8 | Vmax / Km [2]: 0.4
Molecule: CO[C@@H]1O[C@@H](CNC(C)=O)[C@@H](O[C@@H]2O[C@@H](CO)[C@H](O)[C@H](O)[C@@H]2O)[C@H](O)[C@@H]1NC(C)=O

Vmax / Km [3]: inactive | Vmax / Km [2]: 0.02
Molecule: CO[C@@H]1O[C@@H](C(N)=O)[C@@H](O[C@@H]2O[C@@H](CO)[C@H](O)[C@H](O)[C@@H]2O)[C@H](O)[C@@H]1NC(C)=O

Vmax / Km [1]: 6.7 | Vmax / Km [2]: 0.04
Molecule: COC[C@@H]1O[C@@H](OC)[C@@H](NC(C)=O)[C@@H](O)[C@@H]1O[C@@H]1O[C@@H](CO)[C@H](O)[C@H](O)[C@@H]1OC

Vmax / Km [1]: 4.5 | Vmax / Km [2]: 0.2
Molecule: COC[C@@H]1O[C@@H](OC)[C@@H](NC(C)=O)[C@@H](O)[C@@H]1O[C@@H]1O[C@@H](CO)[C@H](O)[C@H](O)[C@@H]1O

Vmax / Km [1]: 3.1 | Vmax / Km [2]: 0.2
Molecule: CO[C@@H]1O[C@@H](CO)[C@@H](O[C@@H]2O[C@@H](CO)[C@H](O)[C@H](O)[C@@H]2OC)[C@H](O)[C@@H]1NC(C)=O

Vmax / Km [1]: 1.5 | Vmax / Km [2]: 0.08
Molecule: CO[C@@H]1O[C@@H](CN)[C@@H](O[C@@H]2O[C@@H](CO)[C@H](O)[C@H](O)[C@@H]2O)[C@H](O)[C@@H]1NC(C)=O

Vmax / Km [1]: 7.3 | Vmax / Km [2]: 1.5
Molecule: CO[C@@H]1O[C@@H](CNC=O)[C@@H](O[C@@H]2O[C@@H](CO)[C@H](O)[C@H](O)[C@@H]2O)[C@H](O)[C@@H]1NC(C)=O

Vmax / Km [1]: 3.6 | Vmax / Km [2]: 1.3
Molecule: CO[C@@H]1O[C@@H](COS(C)(=O)=O)[C@@H](O[C@@H]2O[C@@H](CO)[C@H](O)[C@H](O)[C@@H]2O)[C@H](O)[C@@H]1NC(C)=O

Vmax / Km [1]: 0.4 | Vmax / Km [2]: 0.08
Molecule: CNC(=O)[C@@H]1O[C@@H](OC)[C@@H](NC(C)=O)[C@@H](O)[C@@H]1O[C@@H]1O[C@@H](CO)[C@H](O)[C@H](O)C1O (some centres undefined)

Vmax / Km [1]: 8.7 | Vmax / Km [2]: 0.9
Molecule: CO[C@@H]1O[C@@H](CNS(C)(=O)=O)[C@@H](O[C@@H]2O[C@@H](CO)[C@H](O)[C@H](O)[C@@H]2O)[C@H](O)[C@@H]1NC(C)=O

B1: Beta-galactoside alpha-2,6-sialyltransferase 1 (Rattus norvegicus), P13721 (protein)
chain: T1 sequence (whole entry)
Km [4]: 700 µM | Km [5]: 4100 µM | Km [6]: 11200 µM | Km [7]: 3100 µM | Km [8]: 1400 µM | Km [9]: 1100 µM | Km [10]: 5800 µM | Km [11]: 4300 µM | Km [12]: 2400 µM | Km [13]: 1700 µM | Km [14]: > 10000 µM | Km [15]: 800 µM | Vmax [16]: 0.9 | Vmax [17]: 0.8 | Vmax [18]: 0.5 | Vmax [19]: 1 | Vmax [20]: 0.6 | Vmax [21]: 1.6 | Vmax [22]: 0.5 | Vmax [23]: 0.8 | Vmax [24]: 0.2 | Vmax [25]: 1 | Vmax [26]: < 0.2 | Vmax [27]: 0.7
